Source: article PMC10590554 (Drug Design, Development and Therapy, 2023)
Where “and” joins values, the source holds several entries; their conditions need not be identical. Equal entries are not always repeated. Where two headings read alike, the source gives them in different places.

Assays:
[1] = after oral administration; cited from earlier work
CYP3A4 = settings: human microsomes and cDNA expressed human CYP enzymes; cited from earlier work
[2] = with flavoured water; cited from earlier work
[3] = with ketoconazole (CYP3A4 inhibitor); cited from earlier work
[4] = Stability of erlotinib in rat plasma; assay type: in vitro ADME; settings: various storage conditions, QC 8 and 800 ng/mL
Procedure, shortened: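 Blank rat plasma spiked with erlotinib QC at 8 and 800 ng/mL, five replicates per level. Held at room temperature 4 h, at −80°C for 60 days, or through 3 freeze-thaw cycles; processed samples held 4°C 24 h. Acetonitrile-tinidazole protein precipitation, then UPLC-MS/MS against a 5–1000 ng/mL 1/x²-weighted curve. Accuracy taken as measured/theoretical concentration ×100%.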

[5] = cited from earlier work
[6] = assay type: in vivo, Sprague-Dawley rats; settings: rats
Procedure, shortened: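 Male Sprague-Dawley rats (220–260 g), acclimatised one week, fasted 12 h with free water, n=7/group. Single dose of vehicle (0.5% CMC-Na), simvastatin 2 mg/kg or itraconazole 15 mg/kg, then erlotinib 12 mg/kg in 0.5% CMC-Na by oral gavage 30 min later. Tail-vein blood taken into heparin at 0–24 h; plasma assayed by UPLC-MS/MS with tinidazole IS. Mean ± SD; ANOVA with Dunnett; Tmax by Wilcoxon signed-rank.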

[7] = co-administration with itraconazole; cited from earlier work
[8] = with itraconazole, rats; cited from earlier work
[9] = with itraconazole, humans; cited from earlier work
[10] = itraconazole group vs erlotinib alone group, P<0.05
[11] = itraconazole group vs erlotinib alone group, not significant
[12] = simvastatin group vs erlotinib alone group, P>0.05

## C#Cc1cccc(Nc2ncnc3cc(OCCOC)c(OCCOC)cc23)c1 [Erlotinib, erlotinib]
[1]
  eliminated via urine and feces route: 91%
CYP3A4
  share of metabolism by CYP3A4: 70%
[2]
  increase of AUC of erlotinib: 200%
  increase of Cmax of erlotinib: 95%
[3]
  increase of AUC of erlotinib: 86%
  increase of Cmax of erlotinib: 102%
[4]
  Accuracy over all stability conditions: 87.56–112.17%
[5]; combined with tamoxifen vs single administration
  reduction of AUC of erlotinib: 54%
[6]; 15 mg/kg itraconazole with 12 mg/kg erlotinib vs erlotinib alone, P<0.05
  increase of AUC: 32.3%
[6]; [10]
  decrease of CL/F: ~24.24% and 24.2%
  increase of AUC0-t: approximately 32.32%
  increase of AUC0-∞: ~32.29%
  increase of Cmax: ~33.54% and 33.5%
[6]; [11]
  decrease of Vz/F: approximately 19.30%
  increase of t1/2: ~5.33%
[6]; itraconazole group, P<0.05
  AUC0-t, fold higher than erlotinib alone group: approximately 1.32 fold
  AUC0-∞, fold higher than erlotinib alone group: approximately 1.32 fold
  Cmax, fold higher than erlotinib alone group: ~1.34 fold
[6]; [12]
  decrease of CL/F: approximately 6.06%
  increase of AUC0-∞: ~9.50%
  increase of Cmax: ~3.80%
  increase of Vz/F: ~1.16%
  increase of t1/2: ~7.56%

## N#CC1(c2ccc(NC(=O)c3cccnc3NCc3ccncc3)cc2)CCCC1 [apatinib]
[7]
  reduction of CL/F of apatinib: 40%

## CCc1nc(C(N)=O)c(Nc2ccc(N3CCC(N4CCN(C)CC4)CC3)c(OC)c2)nc1NC1CCOCC1 [gilteritinib]
[8]
  increase of exposure of gilteritinib: 1.4 fold
[9]
  increase of exposure of gilteritinib: 2.2 fold

## CC/C(=C(\c1ccccc1)c1ccc(OCCN(C)C)cc1)c1ccccc1 [tamoxifen]
[5]; combined with erlotinib vs single administration
  increase of Cmax of tamoxifen: 46%
